# Source: PubChem (several laboratories)
# The sample as a whole holds a higher share of hits than the screen did.
# UPR XBP1 act: activators of adaptive arm of unfolded protein response (XBP1). AID 463104. CHO-XBP1 luciferase reporter, IRE1-XBP1 UPR activation, luminescence; percent of tunicamycin response, DMSO as zero. activation, % at 20 µM. actives 0.33% (n = 330,000);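 active means versus positive control, 20 µM dose yields 30% or more activation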;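 further: 100% = tunicamycin at 10 µg/mL and 0% = DMSO only wells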
#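 Signal: luciferase luminescence; Assay system: CHO-XBP1 luciferase reporter cells; Amount: one thousand reporter cells per well; Dosing: 20 µM single concentration, DMSO 1%; Benchmarks: high control tunicamycin 10 µg/mL final, low control DMSO vehicle only; Schedule: 6 h compound exposure at 37 °C, 5% CO2; Evaluation: percent activation relative to tunicamycin reference.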
# CHOP inh: CHOP inhibition in unfolded protein response; CHO-K1 CHOP-promoter luciferase, tunicamycin-induced, 15-18 h; inhibition, % at 10 µM; actives 3.8% (n = 220,000); AID 2732;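 active means compounds that reduced the stress-induced luciferase reporter signal by more than about 70% of percent inhibition, limit read from the data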;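 further: 0% = tunicamycin plus vehicle and 100% = wells without tunicamycin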
# V-ATPase pHluor: alters yeast V-ATPase proton transport; AID 504577; response, % at 10 µM; actives 0.37% (n = 350,000); S. cerevisiae, pHLuorin cytosolic pH fluorescence; in the data active means response mostly above about 7.3%, no sharp cut-off; inactive means mostly below about 5.4%; further: actives read high
# UPR CHOP act: activators of apoptotic arm of unfolded protein response (CHOP); CHO-CHOP luciferase reporter, UPR activation, luminescence; percent of tunicamycin response over DMSO baseline; activation, % at 10 µM; actives 0.34% (n = 330,000); AID 449763;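 active means at 10 µM dose, activation of 40% or more, normalized to positive control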;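 further: 100% = tunicamycin at 10 µg/mL and 0% = DMSO alone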
#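 Material: CHO-CHOP cells, stable luciferase reporter of PERK-eIF2a-CHOP signalling; quantity: 500 reporter cells seeded per well; buffer or medium: F12 medium containing 10% fetal bovine serum; compound: one dose, 10 µM in 0.5% DMSO; incubation: 6 h compound treatment, 37 °C; measured by: Steady-Glo luciferase luminescence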
# TbMetRS inhib: Trypanosoma brucei MetRS inhibition; actives 0.4% (n = 360,000); AID 624268; inhibition, % at 11.9 µM; purified T. brucei MetRS, ATP depletion, Kinase-Glo luminescence;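 active means inhibition above a per-plate cutoff of the control wells' mean inhibition plus 3 SD, cut at about 5.5% in these data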;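 further: 0% = DMSO wells median and 100% = median of wells with control inhibitor compound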
#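 Assay system: T. brucei methionyl-tRNA synthetase, purified | Medium: HEPES buffer with MgCl2, KCl, DTT, spermine, BSA, pyrophosphatase | Compound: 11.9 µM single point | Incubation: 15 min enzyme-compound preincubation, 2 h reaction, 10 min detection, 25 °C | Measured by: Kinase-Glo luciferase luminescence reporting remaining unconsumed ATP | Measure: % inhibition normalized to control-well medians | Replication: Singlicate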
# CHOP confirm: confirmation of CHOP induction inhibitors | CHO-CHOP promoter luciferase reporter, tunicamycin-induced, luminescence | actives 45% (n = 2,100) | AID 504437 | inhibition, % at 10 µM | shares compounds with CHOP inh;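 active means mean of three repeat readings of reporter signal inhibition above a set limit, cut at about 70% in these data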;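 further: 0% = tunicamycin plus vehicle and 100% = wells lacking tunicamycin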
# * = called active by the depositor; . = no result shown.
SMILES,UPR XBP1 act,CHOP inh,V-ATPase pHluor,UPR CHOP act,TbMetRS inhib,CHOP confirm
COC(=O)c1c(NC(=O)COC(=O)c2ccc(O)cc2)sc2c1CCCCC2,6,56,.,0,-1,.
CCSc1nc2ccccc2n1C(=O)/C=C\c1ccc(OC)c(OC)c1,-2,110*,0,2,-3,111*
CCOc1ccc(NC(=O)CSc2nc(=O)n(Cc3cccnc3)c3c2CCC3)cc1,-1,.,0,-1,0,.
Cc1ccc(-c2nn(-c3ccccc3)cc2/C=N/NC(=O)c2ccc(Br)o2)cc1,-6,104*,-3,0,-1,121*
COc1ccc(-c2cnc(OC(C)(C)C)nc2OC(C)(C)C)cc1OC,3,106*,2,-1,0,89*
NCc1csc(NC(=O)Nc2cccc(C(F)(F)F)c2)n1,.,.,.,.,0,.
COc1ccc(-c2nc(N)nc(C)c2-c2ccc(Cl)cc2)c(O)c1,6,.,1,-1,-1,.
O=C1NC(=S)S/C1=C\C=C\c1ccc([N+](=O)[O-])o1,.,105*,54*,.,1,117*
COC(=O)c1cc(NC(=S)Nc2cc(Cl)cc(Cl)c2)cc(C(=O)OC)c1,-6,101*,-1,7,0,99*
CCN=C1S/C(=C\c2cc(OCC)c(O)cc2Br)C(=O)N1CC,.,108*,6,.,-1,37
COCCn1c(=NC(=O)CN2C(=O)CCC2=O)sc2cc(S(N)(=O)=O)ccc21,1,9,-3,1,1,.
Cc1cccc(N2CCN(C(=O)c3c(C)nn(Cc4ccccc4Cl)c3C)CC2)c1C,-2,103*,2,1,-1,86*
Cc1ccc(-c2n[nH]c(=S)n2/N=C/c2c(C)nn(-c3ccccc3)c2C)cc1,5,109*,7,1,0,37
Cc1cccc(Oc2ccccc2NC(=O)c2cnccn2)c1,-1,99*,0,-3,-2,-16
COC(=O)c1ccc(NC(=O)c2ccc3c(c2)NC(=O)C2CCCN32)cc1 (stereo not drawn),-6,.,.,-3,.,.
Cc1ccccc1CNc1ccc(C(CC(N)=O)NC(=O)c2ccc(Br)cc2)cc1[N+](=O)[O-] (stereo not drawn),0,103*,0,0,0,24
CS(=O)(=O)c1nc(-c2ccco2)cc(C(F)(F)F)n1,-5,111*,.,-10,.,122*
O=C(N/N=C/c1ccccc1Cl)c1n[nH]c2c1CCCC2,-5,107*,-2,-9,0,83*
O=C1C=C(OCCF)CC(c2ccc(Br)cc2)O1 (stereo not drawn),.,.,.,.,1,.
CC(C)c1ccc(C(=O)CSc2n[nH]c(-c3ccncc3)n2)cc1,-1,38,1,0,0,.
COc1ccccc1NC(=O)CN1CCC(n2nnc3cc(F)ccc32)CC1,-2,33,5,-1,0,.
COc1ccc2cc(C(=O)N/N=C/c3sc4ccccc4c3O)ccc2c1,-1,97*,-1,2,-1,-17
O=C1C=C(Nc2ccc(Cl)cc2)CC(c2ccc(Cl)cc2)C1 (stereo not drawn),-1,24,-3,-1,2,.
O=C(NCCc1ccccc1)C1CCC(CNS(=O)(=O)c2cccs2)CC1 (stereo not drawn),-2,8,-1,-1,-1,.
O=C(N/N=C/c1cccc(F)c1)c1c(O)c2ccccc2[nH]c1=O,.,104*,3,.,0,93*
CCCCc1nc2ccccc2c(=O)n1NC(=O)c1c(O)c2ccccc2n(C)c1=O,2,98*,-4,12,1,92*
CC(C)Cc1nc2ccccc2[nH]1,-2,-1,8,-4,0,.
CCCSc1nc(N2CCOCC2)c2c(c1C#N)CCCC2,-4,46,2,-1,0,.
C/C(=N\NC(=O)C(c1ccccc1)c1ccccc1)c1ccc(O)cc1,-2,.,2,-2,-1,.
Cc1ccc(C2(c3ccc(C)cc3)CC2C(=O)Nc2ccc([N+](=O)[O-])cc2O)cc1 (stereo not drawn),4,107*,0,18,-1,78*
